Measurements taken from ChEMBL document CHEMBL4431339, “1,2,3-Triazoles as Amide Bioisosteres: Discovery of a New Class of Potent HIV-1 Vif Antagonists” (J Med Chem, 2016).
The source made the active and inactive calls. Unless noted, no cut-off for these calls is given here.

Assays:
[1] = target: Virion infectivity factor (Human immunodeficiency virus type 1 group M subtype B (isolate NY5)(HIV-1)) (UniProt P12504); assay: Antagonist activity against HIV-1 GFP-tagged Vif in human HEK293FT cells co-expressing HA-tagged A3G assessed as downregulation of Vif expression expression at 50 uM measured after 16 hrs by immunoblotting method; assay type: cell-based; details: Human immunodeficiency virus 1
Summary of the method: (§1)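 HEK293FT cells co-expressing HA-tagged A3G and either GFP-tagged Vif or Vif were incubated with or without compound (50 µM) for 16 h. Cell extracts were immunoblotted with anti-HA (A3G), anti-GFP (Vif) and anti-GAPDH antibodies. Untreated cells served as the comparison, and choline chloride was included as a negative control in the triazole series.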

[2] = target: Virion infectivity factor (Human immunodeficiency virus type 1 group M subtype B (isolate NY5)(HIV-1)) (UniProt P12504); assay: Antagonist activity against HIV-1 GFP-tagged Vif in human HEK293FT cells co-expressing HA-tagged A3G assessed as upregulation of A3G levels at 50 uM measured after 16 hrs by immunoblotting method; assay type: cell-based; details: Human immunodeficiency virus 1; summary of the method: as §1
[3] = target: Virion infectivity factor (Human immunodeficiency virus type 1 group M subtype B (isolate NY5)(HIV-1), UniProt P12504); assay: (§2) Antagonist activity against HIV-1 Vif in human MT4 cells assessed as inhibition of viral infection at 50 uM measured after 16 hrs by cell-based assay; parameters: species or system Human immunodeficiency virus 1
Summary of the method: (§3)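 Antiviral activity was measured against wild-type HIV-1 in permissive MT-4 cells as a Vif-specificity counter-screen. RN-18 was the positive control, and cells cultured without inhibitor were the negative control. "No activity" means no inhibition at 50 µM.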

[4] = target: Virion infectivity factor (Human immunodeficiency virus type 1 group M subtype B (isolate NY5)(HIV-1)) (UniProt P12504); assay: Antagonist activity against HIV-1 Vif in human H9 cells expressing A3G assessed as inhibition of viral replication by reverse transcriptase assay relative to vehicle-treated control; assay type: cell-based; details: Human immunodeficiency virus 1
Summary of the method: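 Antiviral activity was measured against wild-type HIV-1 in non-permissive (A3G-expressing) H9 cells and reported as IC50. RN-18 was the positive control, and cells cultured without inhibitor were the negative control. Selected compounds were tested across doses, and MTS cell viability was checked in parallel at 50 µM.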

[5] = target: Virion infectivity factor (Human immunodeficiency virus type 1 group M subtype B (isolate NY5)(HIV-1)) (UniProt P12504); assay: Antagonist activity against HIV-1 Vif in human MT4 cells assessed as inhibition of viral infection at 50 and 100 uM measured after 16 hrs by cell-based assay; details: Human immunodeficiency virus 1
[6] = system: HeLa; assay: Cytotoxicity against human HeLa cells at 50 uM measured after 16 hrs by MTS assay relative to DMSO control; assay type: cell-based
[7] = target: Virion infectivity factor (Human immunodeficiency virus type 1 group M subtype B (isolate NY5)(HIV-1)) (UniProt P12504); assay: as §2; details: Human immunodeficiency virus 1; summary of the method: as §3

Chain of Virion infectivity factor (Human immunodeficiency virus type 1 group M subtype B (isolate NY5)(HIV-1)) (P12504 whole entry): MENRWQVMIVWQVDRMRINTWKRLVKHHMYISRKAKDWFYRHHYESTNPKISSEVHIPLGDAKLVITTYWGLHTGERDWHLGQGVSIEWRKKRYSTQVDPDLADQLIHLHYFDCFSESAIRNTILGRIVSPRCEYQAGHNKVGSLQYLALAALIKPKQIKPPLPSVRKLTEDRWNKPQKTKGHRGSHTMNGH
Chain of Virion infectivity factor (P12504 whole entry): as above

Structure (SMILES)	Activity [1]	Activity [2]	IC50 [3]	inhibition [4]	Activity [5]	Activity [6]	Activity [7]
COc1ccccc1-n1cc(-c2ccccc2Sc2ccc([N+](=O)[O-])cc2)nn1	Active	Active	Not Active				
COc1ccccc1NC(=O)c1ccccc1Sc1ccc([N+](=O)[O-])cc1	Active	Active		Dose-dependent effect	inactive	Non-Toxic	inactive
COc1ccc(OC)c(-n2cc(-c3ccccc3S(=O)(=O)c3ccc(N)cc3)nn2)c1	Active	Active		Dose-dependent effect		Non-Toxic	inactive
COc1ccccc1-c1noc(-c2ccccc2Sc2ccc([N+](=O)[O-])cc2)n1	Active	Active	Not Active				
COc1ccccc1-n1cc(-c2ccccc2Sc2ccc(C(F)(F)F)cc2)nn1	Active	Active		Dose-dependent effect		Non-Toxic	inactive
